Source: ChEMBL document CHEMBL4145662, “Novel Nonsteroidal Progesterone Receptor (PR) Antagonists with a Phenanthridinone Skeleton” (ACS Med Chem Lett, 2018)
The source made the active and inactive calls. The calls are words filed in the database; no cut-off is given here.

How the values were obtained:
Homo sapiens [1] = species: Homo sapiens; assay: Selectivity ratio of IC50 for human RORbeta1 expressed in HEK293 cells to IC50 for PR in human T47D cells assessed as inhibition of progesterone-induced alkaline phosphatase activity; type: cell-based
Homo sapiens [2] = species: Homo sapiens; assay: Selectivity ratio of IC50 for human RORgamma1 expressed in HEK293 cells to IC50 for PR in human T47D cells assessed as inhibition of progesterone-induced alkaline phosphatase activity; type: cell-based
Progesterone receptor [3] = molecular target: T1, Progesterone receptor (Homo sapiens, UniProt P06401); assay: Antagonist activity at PR in human T47D cells assessed as inhibition of progesterone-induced alkaline phosphatase activity measured after 24 hrs; type: cell-based
T1 sequence (P06401 whole entry): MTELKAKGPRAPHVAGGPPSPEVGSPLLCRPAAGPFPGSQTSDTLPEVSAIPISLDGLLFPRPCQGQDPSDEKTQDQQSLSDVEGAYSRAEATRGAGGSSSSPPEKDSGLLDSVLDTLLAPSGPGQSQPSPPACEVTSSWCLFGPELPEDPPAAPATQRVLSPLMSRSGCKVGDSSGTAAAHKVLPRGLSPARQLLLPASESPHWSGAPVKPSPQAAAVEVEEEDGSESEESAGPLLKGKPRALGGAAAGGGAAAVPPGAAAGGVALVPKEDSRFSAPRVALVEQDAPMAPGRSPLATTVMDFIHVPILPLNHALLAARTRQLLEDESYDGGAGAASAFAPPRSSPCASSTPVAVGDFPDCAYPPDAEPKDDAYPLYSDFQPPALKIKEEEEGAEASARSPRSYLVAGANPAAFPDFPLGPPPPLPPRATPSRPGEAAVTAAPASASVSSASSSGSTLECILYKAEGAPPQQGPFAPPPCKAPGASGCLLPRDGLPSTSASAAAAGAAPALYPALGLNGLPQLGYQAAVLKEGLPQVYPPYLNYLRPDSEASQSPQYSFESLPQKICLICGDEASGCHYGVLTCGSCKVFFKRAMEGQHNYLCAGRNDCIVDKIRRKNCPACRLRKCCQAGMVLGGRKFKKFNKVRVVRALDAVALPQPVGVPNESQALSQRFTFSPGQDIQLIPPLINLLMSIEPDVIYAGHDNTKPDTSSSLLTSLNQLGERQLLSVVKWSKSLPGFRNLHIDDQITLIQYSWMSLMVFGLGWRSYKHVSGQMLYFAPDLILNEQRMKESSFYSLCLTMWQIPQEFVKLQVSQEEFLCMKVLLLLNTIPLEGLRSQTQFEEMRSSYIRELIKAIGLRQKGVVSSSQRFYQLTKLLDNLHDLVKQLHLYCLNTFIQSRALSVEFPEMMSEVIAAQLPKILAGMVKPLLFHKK

[4] = molecular target: T2, Nuclear receptor ROR-beta (Homo sapiens, UniProt Q92753); assay: Antagonist activity at human RORbeta1 expressed in HEK293 cells after 24 hrs by luciferase reporter gene assay; type: cell-based
T2 sequence (Q92753 whole entry): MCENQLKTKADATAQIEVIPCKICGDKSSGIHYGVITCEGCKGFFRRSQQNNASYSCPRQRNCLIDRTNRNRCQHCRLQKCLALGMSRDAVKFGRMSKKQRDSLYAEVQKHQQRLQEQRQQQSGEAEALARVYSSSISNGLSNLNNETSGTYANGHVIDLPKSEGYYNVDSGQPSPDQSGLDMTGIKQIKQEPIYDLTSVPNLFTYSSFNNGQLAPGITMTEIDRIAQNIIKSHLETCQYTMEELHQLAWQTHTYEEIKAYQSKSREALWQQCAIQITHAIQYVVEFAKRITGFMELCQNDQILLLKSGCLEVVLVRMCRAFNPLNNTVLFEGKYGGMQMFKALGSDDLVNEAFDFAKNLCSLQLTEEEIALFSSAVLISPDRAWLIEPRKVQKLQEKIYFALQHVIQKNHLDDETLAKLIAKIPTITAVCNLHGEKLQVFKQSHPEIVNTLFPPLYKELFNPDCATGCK
In short: (§1)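 Inverse agonism at RORα, RORβ or RORγ measured by reporter gene assay.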

Homo sapiens [5] = species: Homo sapiens; assay: Selectivity ratio of IC50 for human CMX-GRalpha expressed in HEK293 cells to IC50 for PR in human T47D cells assessed as inhibition of progesterone-induced alkaline phosphatase activity; type: cell-based
[6] = molecular target: T3, Nuclear receptor ROR-alpha (Homo sapiens) (UniProt P35398); assay: Antagonist activity at human RORalpha1 expressed in HEK293 cells at 20 uM after 24 hrs by luciferase reporter gene assay; type: cell-based; in short: as §1
T3 sequence (whole entry): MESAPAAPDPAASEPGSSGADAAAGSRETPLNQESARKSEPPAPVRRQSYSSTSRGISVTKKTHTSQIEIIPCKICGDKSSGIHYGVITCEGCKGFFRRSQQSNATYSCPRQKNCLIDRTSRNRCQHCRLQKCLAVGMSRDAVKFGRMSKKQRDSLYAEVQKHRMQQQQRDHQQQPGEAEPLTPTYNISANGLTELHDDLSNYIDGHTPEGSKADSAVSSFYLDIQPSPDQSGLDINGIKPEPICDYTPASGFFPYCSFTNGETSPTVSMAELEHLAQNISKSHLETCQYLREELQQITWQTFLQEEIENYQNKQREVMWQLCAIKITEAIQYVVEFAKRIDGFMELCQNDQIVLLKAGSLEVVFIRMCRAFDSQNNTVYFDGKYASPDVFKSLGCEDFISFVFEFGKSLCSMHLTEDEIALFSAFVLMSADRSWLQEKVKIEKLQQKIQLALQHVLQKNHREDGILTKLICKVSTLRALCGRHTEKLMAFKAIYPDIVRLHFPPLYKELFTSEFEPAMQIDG

Homo sapiens [7] = species: Homo sapiens; assay: Selectivity ratio of IC50 for human GAL4N-fused LXRalpha LBD expressed in HEK293 cells to IC50 for PR in human T47D cells assessed as inhibition of progesterone-induced alkaline phosphatase activity; type: cell-based
Progesterone receptor [8] = molecular target: T1, Progesterone receptor; assay: Displacement of [1,2,6,7-3H]progesterone from recombinant human GST-tagged PGR LBD (678 to 933 residues) expressed in baculovirus-infected insect cells measured after 24 hrs by liquid scintillation counting method
Homo sapiens [9] = species: Homo sapiens; assay: Selectivity ratio of IC50 for human CMX-AR expressed in HEK293 cells to IC50 for PR in human T47D cells assessed as inhibition of progesterone-induced alkaline phosphatase activity; type: cell-based

Structure (SMILES)	Ratio IC50 (Homo sapiens [1])	Ratio IC50 (Homo sapiens [2])	IC50 (Progesterone receptor [3]) [µM]	IC50 [4] [µM]	Ratio IC50 (Homo sapiens [5])	Activity [6]	Ratio IC50 (Homo sapiens [7])	IC50 (Progesterone receptor [8]) [µM]	Ratio IC50 (Homo sapiens [9])
Cc1cc(C(O)(C(F)(F)F)C(F)(F)F)cc2c1[nH]c(=O)c1cc(F)ccc12	> 300	> 300	0.046	> 20	> 300	inactive	> 300	0.34	> 30
Cc1cc(C(O)(C(F)(F)F)C(F)(F)F)cc2c3ccc(F)cc3c(=O)n(C)c12	> 300	> 300	0.027	> 20	> 300	inactive	> 300	0.15	> 10
Cc1cc(C(O)(C(F)(F)F)C(F)(F)F)cc2c1[nH]c(=O)c1ccccc12	> 100	> 100	0.15	> 20	> 100	inactive	> 100	1.5	> 100
